Laboratory results reported in ChEMBL document CHEMBL1177891, “Synthesis and bioassay of pyrrolyl oxazolines and thiazolines” (2010).
Values after ≈ are worked out from the molar mass of the structure shown.

How the values were obtained:
Type in all cases: functional
Bacillus subtilis [1] = assay: Antibacterial activity against Bacillus subtilis at 100 ug/disk after 24 hrs by disk diffusion method; conditions: read-out: IZ
Summary of the method: (§1)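 Agar disc diffusion on nutrient agar with NCIM bacteria. 6 mm sterile paper discs moistened with compound in DMSO (100 or 200 μg/disc) placed on pre-inoculated plates. Incubated at 37 °C; growth-inhibition zone diameter measured after 24 h. Chloramphenicol control.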

[2] = system: Radical scavenging activity; assay: Antioxidant activity assessed as DPPH radical scavenging activity at 100 uM
Summary of the method: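 Compound (100 μM) added to 100 μM DPPH in dioxane/ethanol. Kept at ambient temperature 20 min, then absorbance read at 517 nm. Percent DPPH scavenging taken from difference between test and control.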

Aspergillus niger [3] = assay: Antifungal activity against Aspergillus niger at 200 ug/disk after 48 hrs by disk diffusion method; conditions: read-out: IZ
Summary of the method: (§2)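 Fungi from NCIM on nutrient agar plates, pre-inoculated. 6 mm paper discs carrying 100 or 200 μg compound in DMSO applied. Plates incubated at 37 °C and inhibition zone diameter measured at 48 h. Ketoconazole control.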

Proteus vulgaris [4] = assay: Antibacterial activity against Proteus vulgaris at 200 ug/disk after 24 hrs by disk diffusion method; conditions: read-out: IZ; summary of the method: as §1
Curvularia lunata [5] = assay: Antifungal activity against Curvularia lunata at 100 ug/disk after 48 hrs by disk diffusion method; conditions: read-out: IZ; summary of the method: as §2
Proteus vulgaris [6] = assay: Antibacterial activity against Proteus vulgaris at 100 ug/disk after 24 hrs by disk diffusion method; conditions: read-out: IZ; summary of the method: as §1
Staphylococcus aureus [7] = assay: Antibacterial activity against Staphylococcus aureus at 100 ug/disk after 24 hrs by disk diffusion method; conditions: read-out: IZ; summary of the method: as §1
Klebsiella pneumoniae [8] = assay: Antibacterial activity against Klebsiella pneumoniae at 200 ug/disk after 24 hrs by disk diffusion method; conditions: read-out: IZ; summary of the method: as §1
Bacillus subtilis [9] = assay: Antibacterial activity against Bacillus subtilis at 200 ug/disk after 24 hrs by disk diffusion method; conditions: read-out: IZ; summary of the method: as §1
Fusarium solani [10] = assay: Antifungal activity against Fusarium solani at 200 ug/disk after 48 hrs by disk diffusion method; conditions: read-out: IZ; summary of the method: as §2
[11] = Antioxidant activity assessed as inhibition of nitric oxide production at 100 uM
Summary of the method: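 Sodium nitroprusside ([…]) in phosphate buffer pH 7.4 incubated with 100 μM compound (dioxane/methanol) at 25 °C for 120 min; solvent-only control. Aliquots mixed 1:1 with Griess reagent (1% sulfanilamide, 0.1% N-naphthylethylenediamine, 2% phosphoric acid). Absorbance at 546 nm, triplicate.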

Staphylococcus aureus [12] = assay: Antibacterial activity against Staphylococcus aureus at 200 ug/disk after 24 hrs by disk diffusion method; conditions: read-out: IZ; summary of the method: as §1
Klebsiella pneumoniae [13] = assay: Antibacterial activity against Klebsiella pneumoniae at 100 ug/disk after 24 hrs by disk diffusion method; conditions: read-out: IZ; summary of the method: as §1
Curvularia lunata [14] = assay: Antifungal activity against […] lunata at 200 ug/disk after 48 hrs by disk diffusion method; conditions: read-out: IZ; summary of the method: as §2
Fusarium solani [15] = assay: Antifungal activity against Fusarium solani at 100 ug/disk after 48 hrs by disk diffusion method; conditions: read-out: IZ; summary of the method: as §2
[16] = Antioxidant activity assessed as increase in reducing power at 100 uM
Summary of the method: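 Oyaizu method. Compound at 100 μM in methanol mixed with 0.2 M phosphate buffer pH 6.6 and 1% potassium ferricyanide, 50 °C for 20 min. 10% TCA added, then centrifuged 3000 rpm for 10 min. Upper layer mixed with water and 0.1% FeCl3; absorbance read at 700 nm.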

Aspergillus niger [17] = assay: Antifungal activity against Aspergillus niger at 100 ug/disk after 48 hrs by disk diffusion method; conditions: read-out: IZ; summary of the method: as §2
Curvularia lunata [18] = assay: Antifungal activity against Curvularia lunata after 48 hrs by microdilution susceptibility assay
Summary of the method: (§3)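 Fungal strains from NCIM. Microdilution: stocks at 800 μg/ml in DMSO, two-fold dilutions 400 down to 6.25 μg/ml, wells inoculated with fungal suspension, incubated 36 °C for 48 h. MIC read as lowest concentration without turbidity. Ketoconazole reference.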

Aspergillus niger [19] = assay: Antifungal activity against Aspergillus niger after 48 hrs by microdilution susceptibility assay; summary of the method: as §3
Fusarium solani [20] = assay: Antifungal activity against Fusarium solani after 48 hrs by microdilution susceptibility assay; summary of the method: as §3
Klebsiella pneumoniae [21] = assay: Antibacterial activity against Klebsiella pneumoniae after 24 hrs by microdilution susceptibility assay
Summary of the method: (§4)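 Bacterial strains from NCIM. Broth microdilution: stocks at 800 μg/ml in DMSO, two-fold dilutions 400, 200, 100 ... 6.25 μg/ml, wells inoculated with bacterial suspension, 36 °C for 24 h. MIC = lowest concentration with no turbidity (no visible growth). Chloramphenicol as reference.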

Proteus vulgaris [22] = assay: Antibacterial activity against Proteus vulgaris after 24 hrs by microdilution susceptibility assay; summary of the method: as §4
Bacillus subtilis [23] = assay: Antibacterial activity against Bacillus subtilis after 24 hrs by microdilution susceptibility assay; summary of the method: as §4
Staphylococcus aureus [24] = assay: Antibacterial activity against Staphylococcus aureus after 24 hrs by microdilution susceptibility assay; summary of the method: as §4

SMILES | zone of inhibition at 100 µg/disc (Bacillus subtilis [1]) | inhibition [2] | zone of inhibition at 200 µg/disc (Aspergillus niger [3]) | zone of inhibition at 200 µg/disc (Proteus vulgaris [4]) | zone of inhibition at 100 µg/disc (Curvularia lunata [5]) | zone of inhibition at 100 µg/disc (Proteus vulgaris [6]) | zone of inhibition at 100 µg/disc (Staphylococcus aureus [7]) | zone of inhibition at 200 µg/disc (Klebsiella pneumoniae [8]) | zone of inhibition at 200 µg/disc (Bacillus subtilis [9]) | zone of inhibition at 200 µg/disc (Fusarium solani [10]) | inhibition [11] | zone of inhibition at 200 µg/disc (Staphylococcus aureus [12]) | zone of inhibition at 100 µg/disc (Klebsiella pneumoniae [13]) | zone of inhibition at 200 µg/disc (Curvularia lunata [14]) | zone of inhibition at 100 µg/disc (Fusarium solani [15]) | inhibition [16] | zone of inhibition at 100 µg/disc (Aspergillus niger [17]) | other results
Cc1ccc(S(=O)(=O)/C=C/S(=O)(=O)CC2=NCCS2)cc1 | 19 mm | 22.2% | 23 mm | 18 mm | 21 mm | 15 mm | 20 mm | 20 mm | 21 mm | 25 mm | 21.7% | 23 mm | 17 mm | 24 mm | 22 mm | 21.2% | 20 mm | –
O=S(=O)(/C=C/S(=O)(=O)c1ccccc1)CC1=NCCO1 | 10 mm | 83.7% | 19 mm | – | 16 mm | – | 11 mm | – | 12 mm | 15 mm | 82.1% | 13 mm | – | 18 mm | 14 mm | 79.5% | 17 mm | –
Cc1cc(C(C)(C)C)c(O)c(C(C)(C)C)c1 | – | – | – | – | – | – | – | – | – | – | – | – | – | – | – | 92.3% | – | –
Cc1ccc(S(=O)(=O)/C=C/S(=O)(=O)CC2=NCCO2)cc1 | 9 mm | 73.9% | 16 mm | – | 18 mm | – | 10 mm | – | 11 mm | 17 mm | 74.2% | 13 mm | – | 19 mm | 14 mm | 73.5% | 14 mm | –
O=C1O[C@H]([C@@H](O)CO)C(O)=C1O | – | 95.4% | – | – | – | – | – | – | – | – | 96.9% | – | – | – | – | – | – | –
O=S(=O)(/C=C/S(=O)(=O)c1ccc(Cl)cc1)CC1=NCCS1 | 29 mm | 33.5% | 29 mm | 22 mm | 24 mm | 21 mm | 27 mm | 23 mm | 31 mm | 31 mm | 32.3% | 28 mm | 22 mm | 28 mm | 29 mm | 28.3% | 27 mm | –
O=S(=O)(/C=C/S(=O)(=O)c1ccc(Cl)cc1)CC1=NCCO1 | 12 mm | 86.6% | 20 mm | 10 mm | 18 mm | 9 mm | 13 mm | 12 mm | 14 mm | 19 mm | 85.5% | 15 mm | 10 mm | 20 mm | 16 mm | 82.7% | 17 mm | –
CC(=O)N1CCN(c2ccc(OCC3COC(Cn4ccnc4)(c4ccc(Cl)cc4Cl)O3)cc2)CC1 (stereo unspecified) [KETOCONAZOLE] | – | – | 39 mm | – | 41 mm | – | – | – | – | 42 mm | – | – | – | 44 mm | 38 mm | – | 36 mm | MIC (Curvularia lunata [18]): 6.25 µg/mL (≈ 11.8 µM); MIC (Aspergillus niger [19]): 6.25 µg/mL (≈ 11.8 µM); MIC (Fusarium solani [20]): 12.5 µg/mL (≈ 23.5 µM)
O=C(N[C@H](CO)[C@H](O)c1ccc([N+](=O)[O-])cc1)C(Cl)Cl [CHLORAMPHENICOL] | 38 mm | – | – | 45 mm | – | 42 mm | 35 mm | 42 mm | 44 mm | – | – | 41 mm | 37 mm | – | – | – | – | MIC (Klebsiella pneumoniae [21]): 6.25 µg/mL (≈ 19.3 µM); MIC (Proteus vulgaris [22]): 12.5 µg/mL (≈ 38.7 µM); MIC (Bacillus subtilis [23]): 6.25 µg/mL (≈ 19.3 µM); MIC (Staphylococcus aureus [24]): 6.25 µg/mL (≈ 19.3 µM)
O=S(=O)(CC1=NCCO1)c1c[nH]cc1S(=O)(=O)c1ccccc1 | 16 mm | 88.3% | 22 mm | 15 mm | 19 mm | 13 mm | 15 mm | 17 mm | 18 mm | 22 mm | 87.7% | 19 mm | 14 mm | 23 mm | 18 mm | 86.8% | 20 mm | –
Cc1ccc(S(=O)(=O)c2c[nH]cc2S(=O)(=O)CC2=NCCO2)cc1 | 13 mm | 76.1% | 21 mm | 13 mm | 17 mm | 11 mm | 12 mm | 13 mm | 14 mm | 20 mm | 78.5% | 15 mm | 10 mm | 21 mm | 18 mm | 77.3% | 17 mm | –
Cc1ccc(S(=O)(=O)c2c[nH]cc2S(=O)(=O)CC2=NCCS2)cc1 | 22 mm | 23.2% | 35 mm | 19 mm | 28 mm | 17 mm | 23 mm | 21 mm | 24 mm | 31 mm | 23.7% | 26 mm | 20 mm | 32 mm | 29 mm | 22.9% | 31 mm | –
O=S(=O)(/C=C/S(=O)(=O)c1ccccc1)CC1=NCCS1 | 22 mm | 29.3% | 28 mm | 18 mm | 24 mm | 17 mm | 21 mm | 21 mm | 23 mm | 29 mm | 30.4% | 24 mm | 19 mm | 26 mm | 26 mm | 29.3% | 26 mm | –
O=S(=O)(CC1=NCCO1)c1c[nH]cc1S(=O)(=O)c1ccc(Cl)cc1 | 16 mm | 91.5% | 22 mm | 14 mm | 20 mm | 12 mm | 17 mm | 17 mm | 19 mm | 23 mm | 92.1% | 19 mm | 15 mm | 23 mm | 21 mm | 89.4% | 21 mm | –
